Laboratory results as given in paper PMC10166105 (International Journal of Nanomedicine, 2023).

Experiments:
[1] = property table of leuprolide acetate; no reference given; cited from earlier work
[2] = tested on: PC3 spheroids; assay: Anti-tumor response in 3D spheroid culture model; type: cell-based, human; conditions: PC3 3D spheroids, 50 μM, 7 days, n = 3
Method in brief: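 PC3 cells were suspended at 2000 cells/mL in 10% FBS-RPMI 1640 with 1% (v/v) Matrigel, plated in ultra-low-attachment wells, centrifuged at 1500 rpm for 10 min and grown at 37 °C, 5% CO2. After 4 days of spheroid formation, test compound was added once at final 50 μM in 2.5% FBS-RPMI. Spheroid area was imaged over 7 days and expressed as fold of day-0 area. n = 3.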

[3] = tested on: PC3 cells; assay: Cell proliferation assay in 2D monolayer culture; type: cell-based, human
Method in brief: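 PC3 cells were grown in RPMI 1640 with 10% FBS and antibiotics, seeded at 1×10^4 cells/well, attached for 24 h, then dosed in 2.5% FBS-RPMI 1640. Single doses of 50, 100 and 200 μM were read at 72 h; daily 50 μM dosing ran for 4 days. Readout was WST-1 for 1 h with absorbance at 450 nm, versus untreated cells, plus live/dead imaging. n = 3, one-way ANOVA.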

[4] = property table of leuprolide acetate; no matrix and reference not given; cited from earlier work
[5] = pH 7.4

CCNC(=O)[C@@H]1CCCN1C(=O)[C@H](CCCNC(=N)N)NC(=O)[C@H](CC(C)C)NC(=O)[C@@H](CC(C)C)NC(=O)[C@H](Cc1ccc(O)cc1)NC(=O)[C@H](CO)NC(=O)[C@H](Cc1c[nH]c2ccccc12)NC(=O)[C@H](Cc1c[nH]cn1)NC(=O)[C@@H]1CCC(=O)N1 [LEU, Leuprolide]
Physiological charge [1]: +1
Spheroid growth (spheroid area/volume), one-time treatment [2]: expansion of spheroid volume
Anti-proliferative effect (% of control) ([3]; PC3, treatment repeated daily at 50 µM for 4 days, WST-1, n = 3): 8.9%
Half-life [4]: 3 h

CCCCCCCCCCCCCCCCCC(=O)O [SA, stearic acid]
Cell survival / cell growth after one-time treatment ([3]; PC3, one-time treatment, 50, 100, 200 μM, 72 h incubation, WST-1): significantly inhibited cell growth

Leuprolide–lauric acid nanoparticle [LLN]
Change of particle size, short-time stability in PBS [5]: slight increase in the particle size

Leuprolide–palmitic acid nanoparticle [LPN]
Change of particle size, short-time stability in PBS [5]: no significant difference

Leuprolide–stearic acid nanoparticle [LSN]
Change of particle size, short-time stability in PBS [5]: no significant difference
